Data as given in the RNAGym collection of RNA variant scans (doi:10.1126/science.aae0568).
Variants at the floor of the assay were thinned out.

B1: tRNA (parent)
chain: GUUCCGUUGGCGUAAUGGUAACGCGUCUCCCUCCUAAGGAGAAGACUGCGGGUUCGAGUCCCGUACGGAACG

Variants of: B1
Test: yeast fitness relative to wild type (ratio to wild type); higher = fitter; tRNA-Arg(CCU), competitive growth, 37 C, YPD
Procedure, shortened: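 Variants of the tRNA-Arg(CCU) gene, chemically synthesised with a 3% per-site mutation rate at 69 sites, were placed at the native genomic locus in Saccharomyces cerevisiae. The pooled strains were competed in YPD at 37°C for 24 hours in six parallel replicates. Gene amplicons from the start population and from each end population were read by 100-nucleotide paired-end sequencing. Darwinian fitness relative to wild type came from changes in genotype frequencies; genotypes needed ≥ 100 starting reads, and estimates < 0.5 were set to 0.5.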

Variant | yeast fitness
GUUCCGUUGGCGUAAUGGUAACGCGUCUCCCUCCUAGGGAGAAGACUGCGGGUUCAAGUCCAGUACGGAGCG | ≤ 0.5
GUUCCGUUGGCGUAAUGGUAACGCGUCUCCCUCCUAUGGCGAAGACUGCGGGUUCGAAUCCCGUACGGAACG | 0.591
GUUCCGUUGGCGUAAUGGUAACGCGUCUCCCUCCUAGGGAGAAGACUGCGGGUUAGAGUCCCGUACGGAACG | ≤ 0.5
GUUCCGUUGGCGUAAUGGUAACGCGUCUCCCUCCUAUGGAGGAGUCUGCGGGUUCGAGUCCCGUACGGAACG | 0.592
GUUCCGUUGGCGUAAUGGUAACGCGUCUCCCUCCUAGGGAGAAGCCUGCGGGUUCGAGUCGCGUACGGAUCG | ≤ 0.5
GUUCCGUUGGCGUAAUGGUAACGCGUCUCCCUCCUAUGGUGAAGACUGCGGGUUCGAGUCCCGUACCGAACG | 0.563
GUUCCGUUGGCGUAAUGGUAACGCGUCUCCCUCCUAUGGAGAAGACUGCGGGUUCGAGUCCCGUACGGAACG | 0.722
GUUCCGUUGGCGUAAUGGUAACGCGUCUCCCUCCUAGGGAGAAGACUGCGGGUUCGAGUCCGGUACGGAACG | 0.676
GUUCCGUUGGCGUAAUGGUAACGCGUCUCCCUCCUAGGGAGAAGACUGCGAGUUCGAGUCCCGUACGGAACG | 0.704
GUUCCGUUGGCGUAAUGGUAACGCGUCUCCCUCCUAGGGAGAAGACUGCGGGUUCAAGUCCCAUACGGAACG | ≤ 0.5
GUUCCGUUGGCGUAAUGGUAACGCGUCUCCCUCCUAGGGAGAAGACUGCGGGUUCGAGCCCCGUACGGAACG | 0.741
GUUCCGUUGGCGUAAUGGUAACGCGUCUCCCUCCUAGGGAGAGGACUGCGGGUUCGAGUCCCGUACGGUACG | 0.802
GUUCCGUUGGCGUAAUGGUAACGCGUCUCCCUCCUAGGAAGAAGACUGCGGGUUCGAGUCCCGUACGGUACG | 0.589
GUUCCGUUGGCGUAAUGGUAACGCGUCUCCCUCCUAGGGAGAAGACUGCGGGCUCGAGUCCGGUACGGAACG | 0.594
GUUCCGUUGGCGUAAUGGUAACGCGUCUCCCUCCUAGGGACAUGACUGCGGGUUCGAGUCCCGUAUGGCACG | ≤ 0.5
GUUCCGUUGGCGUAAUGGUAACGCGUCUCCCUCCUAGAGAGAAGACUGCGGGUUCGAGUCCCGUACGGAACG | 0.725
GUUCCGUUGGCGUAAUGGUAACGCGUCUCCCUCCUAUGGAGCAGACUGCGGGUUUGAGUCCCGUACGGUACG | ≤ 0.5
GUUCCGUUGGCGUAAUGGUAACGCGUCUCCCUCCUAGGGAGAAGCCUGCGGGUUCGAGUCUCGUACGGAACG | 0.579
GUUCCGUUGGCGUAAUGGUAACGCGUCUCCCUCCUAGGGAGAAGCCUGCGGGUUCGAGUCGCGUACGGAACG | ≤ 0.5
GUUCCGUUGGCGUAAUGGUAACGCGUCUCCCUCCUAGGGAGAAGACUGCGGGUUCGAGUCCCGUACGGAGCG | 0.832
GUUCCGUUGGCGUAAUGGUAACGCGUCUCCCUCCUAGGGAGAAGACUGCGGGUUCGAGUCCCGAACGGAACG | 0.61
GUUCCGUUGGCGUAAUGGUAACGCGUCUCCCUCCUAUGGAGGAGUCUGCGGGUUCGAGUCCCGUAUGGAACG | ≤ 0.5
GUUCCGUUGGCGUAAUGGUAACGCGUCUCCCUCCUAGGGAGAAGAUUGCGGGUUUGAGUCCCGUACGGAACG | ≤ 0.5
GUUCCGUUGGCGUAAUGGUAACGCGUCUCCCUCCUAGAGAGAAGACUGCGGGUUUGAGGCCCGUACGGAACG | ≤ 0.5
GUUCCGUUGGCGUAAUGGUAACGCGUCUCCCUCCUAGGGAGAAGACUGCGGGUUCGAGUGCCGUACGAAACG | ≤ 0.5

Variant | yeast fitness
GUUCCGUUGGCGUAAUGGUAACGCGUCUCCCUCCUAGGGAGAAGACUGCGGGUUCGAGUCCCGUACGAGACG | ≤ 0.5
GUUCCGUUGGCGUAAUGGUAACGCGUCUCCCUCCUAGGGAGAAGACUGCGCGUUCGAGUCCGGUAUGGAACG | ≤ 0.5
GUUCCGUUGGCGUAAUGGUAACGCGUCUCCCUCCUAGGGAGAAGCCUGCGGGUUCGAGUCCCGUACGGAACG | 0.78
GUUCCGUUGGCGUAAUGGUAACGCGUCUCCCUCCUAGGGAGAAGUCUGCGGGUUCGAGUCCCGUACGGAACG | 0.684
GUUCCGUUGGCGUAAUGGUAACGCGUCUCCCUCCUAGGGAGAAGACUGCGGGUUUAAGUCCCGUAGGGAACG | ≤ 0.5
GUUCCGUUGGCGUAAUGGUAACGCGUCUCCCUCCUAGGGAGAGGACUGCGGGUUAAAGUCCCGUACGGAACG | 0.6
GUUCCGUUGGCGUAAUGGUAACGCGUCUCCCUCCUAGGGACAUGACUGCGGGUUCGAGUCCCGUACGGAACG | ≤ 0.5
GUUCCGUUGGCGUAAUGGUAACGCGUCUCCCUCCUAGGAAGAAGACUGCGGGUUCGAGUCCAGUACGGCACG | ≤ 0.5
GUUCCGUUGGCGUAAUGGUAACGCGUCUCCCUCCUAGGGAGAAGACUGCGCGUUCGAGUCCGGUACGGAACG | 0.55
GUUCCGUUGGCGUAAUGGUAACGCGUCUCCCUCCUAGGGAGAACACUGCGGGUUCGUGUCCCGUACUGCACG | ≤ 0.5
GUUCCGUUGGCGUAAUGGUAACGCGUCUCCCUCCUAGGGAGAACACUGCGGGUUCGUGUCCCCUACGGAACG | ≤ 0.5
GUUCCGUUGGCGUAAUGGUAACGCGUCUCCCUCCUAGGGAGAAGACUGCGGAUUCGAGUCCCGUACGGAACG | 0.583
GUUCCGUUGGCGUAAUGGUAACGCGUCUCCCUCCUAGGGAGAAGACUGCGGCUUCGAGUCCCGUACGGAACG | ≤ 0.5
GUUCCGUUGGCGUAAUGGUAACGCGUCUCCCUCCUAUGGUGAAGACUGCGGGUUCCAGUCCCGUACGGUACG | ≤ 0.5
GUUCCGUUGGCGUAAUGGUAACGCGUCUCCCUCCUAGGGAGAAGACUGCGGGCUCGAAUCCCGUACGAAACG | ≤ 0.5
GUUCCGUUGGCGUAAUGGUAACGCGUCUCCCUCCUAGGGAGAAGACUGCGGGUUCAAGUCCCGUACGGAACG | 0.825
GUUCCGUUGGCGUAAUGGUAACGCGUCUCCCUCCUAGGGAGAAGACUGCGGGUUCGAGUUCCGUACGGAACG | 0.631
GUUCCGUUGGCGUAAUGGUAACGCGUCUCCCUCCUAGGGAGAAGACUGCGGGUUCGAGUGCCGUACGGAACG | ≤ 0.5
GUUCCGUUGGCGUAAUGGUAACGCGUCUCCCUCCUAGGGAGAAGACUGCGGGUUCGAGUACCGUACGGAACG | 0.661
GUUCCGUUGGCGUAAUGGUAACGCGUCUCCCUCCUAGGAGAAGGACUGCGGGUUCGAGUCCCGUACGGAACG | ≤ 0.5
GUUCCGUUGGCGUAAUGGUAACGCGUCUCCCUCCUAGGGAGAAGACUGCGGGUUCGAGUCACCUACGGAACG | ≤ 0.5
GUUCCGUUGGCGUAAUGGUAACGCGUCUCCCUCCUAGGGAGAAGUCUGCGGGUUCGAGUUCCGUACGGAGCG | ≤ 0.5
GUUCCGUUGGCGUAAUGGUAACGCGUCUCCCUCCUAGGGAGAAGAUUGCGGGUUCGAGUCCCGUACGGAACG | 0.722
GUUCCGUUGGCGUAAUGGUAACGCGUCUCCCUCCUAUGGCGGAGACUGCGGGUUCGAGUCCCGUACGGAACG | ≤ 0.5
GUUCCGUUGGCGUAAUGGUAACGCGUCUCCCUCCUAGGGAGAAGACUGCGGGUUCGAGUCCCCUACGCAACG | ≤ 0.5

Variant | yeast fitness
GUUCCGUUGGCGUAAUGGUAACGCGUCUCCCUCCUAGGGAGAAGACUGCGGGUUGGAGUCCCGUAGGGAACG | ≤ 0.5
GUUCCGUUGGCGUAAUGGUAACGCGUCUCCCUCCUAGGGAAAAGACUGCGGGUUCGAGUCCCGUACGGAACG | 0.805
GUUCCGUUGGCGUAAUGGUAACGCGUCUCCCUCCUAGGGAGAAGACUGGGGGUUCGAGUCCCGUACGGAACG | 0.788
GUUCCGUUGGCGUAAUGGUAACGCGUCUCCCUCCUAGGGAGAAGACUGAGGGUUCGAGUCCCGUACGGAACG | 0.546
GUUCCGUUGGCGUAAUGGUAACGCGUCUCCCUCCUAUGGUGAAGACUGCGGGUUCGAGUCCCGCACAGAACG | ≤ 0.5
GUUCCGUUGGCGUAAUGGUAACGCGUCUCCCUCCUAGGGAGAAGACUACAGGUUCGAGGCCCGUACGGAACG | 0.66
GUUCCGUUGGCGUAAUGGUAACGCGUCUCCCUCCUAGGGAGAAGACUGCGGGUUCGAGUCCCGUACGGUACG | 0.856
GUUCCGUUGGCGUAAUGGUAACGCGUCUCCCUCCUAGGGAGAUGACUGCGGGUUCGAGUCCCGUACGGAACG | 0.631
GUUCCGUUGGCGUAAUGGUAACGCGUCUCCCUCCUAGGGAGAAGGCUACGGGUUCGAGUCCCGUACGGAACG | 0.557
GUUCCGUUGGCGUAAUGGUAACGCGUCUCCCUCCUAGGGAGAAGACUGCGGGUUAGACUCCCGUACGCAACG | ≤ 0.5
GUUCCGUUGGCGUAAUGGUAACGCGUCUCCCUCCUAGGGAGAAGCAUGCGGGUUCGAGUCCCGUACGGAACG | 0.579
GUUCCGUUGGCGUAAUGGUAACGCGUCUCCCUCCUAGGGAGAAGACUGCGGGUUCGAGUCACGUAUGGAACG | ≤ 0.5
GUUCCGUUGGCGUAAUGGUAACGCGUCUCCCUCCUAGGGAGAAGUCUGCGGGUUCGAGACCCGUACGGAACG | ≤ 0.5
GUUCCGUUGGCGUAAUGGUAACGCGUCUCCCUCCUAGGGAGAAGACUGCGGGUUCGCGUCCCGUACGGAACG | 0.545
GUUCCGUUGGCGUAAUGGUAACGCGUCUCCCUCCUAGGGAGAAGACUGCCGGUACGAGUCACGUACGGAACG | ≤ 0.5
GUUCCGUUGGCGUAAUGGUAACGCGUCUCCCUCCUAGGGAGAAGACUGCGGGUUCGAGUCCCGUACGCAACG | 0.665
GUUCCGUUGGCGUAAUGGUAACGCGUCUCCCUCCUAGGGAGAAGACUGCGGGUUCGAGUCCCGUACGAAACG | 0.88
GUUCCGUUGGCGUAAUGGUAACGCGUCUCCCUCCUAGGGAGAAGACUGCGGGUUCGAGUCCCAUACGGAACG | 0.62
GUUCCGUUGGCGUAAUGGUAACGCGUCUCCCUCCUAGGGAGAAGACUGCGGGUUCGAGUCCCCUACGGAACG | 0.66
GUUCCGUUGGCGUAAUGGUAACGCGUCUCCCUCCUAGGGAGAAGACUGCGGGUUCGAGUCCCGUCCGGAACG | 0.942
GUUCCGUUGGCGUAAUGGUAACGCGUCUCCCUCCUAGGGAGAAGACUGGGGGUUCGCGUCCCGUACGGAACG | 0.798
GUUCCGUUGGCGUAAUGGUAACGCGUCUCCCUCCUAGGGAGAAGACUGCGGGAUCGAGUCCCGUACGGAACG | ≤ 0.5
GUUCCGUUGGCGUAAUGGUAACGCGUCUCCCUCCUAGGGAGAAGACUGCGGGUUCGAGUCCCGUAGGGAACG | 0.692
GUUCCGUUGGCGUAAUGGUAACGCGUCUCCCUCCUAGGGAGAAGACUGCGGGUUCGAGUCCCGUAUGGAACG | 0.828
GUUCCGUUGGCGUAAUGGUAACGCGUCUCCCUCCUAGGGAGAAGACUGCCGGUUCGAGUCCCGUACGGAACG | 0.693
